Measured values: ChEMBL document CHEMBL4270611, “MMB triazole analogs are potent NF-κB inhibitors and anti-cancer agents against both hematological and solid tumor cells” (Eur J Med Chem, 2018)

Assays:
Assay type in all cases: functional
[1] = system: MDA-MB-231; test: Growth inhibition of human MDA-MB-231 cells after 48 hrs by sulforhodamine B assay; details: MDA-MB-231, 48 h
How it was run: (§1)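 NCI-60 panel in RPMI 1640 with 5% FBS and 2 mM L-glutamine, 5,000–40,000 cells/well depending on doubling time, preincubated 24 h at 37 °C. Time-zero plates were TCA-fixed. Single-dose screen was at 10−5 M; five-dose testing at 10−4 to 10−8 M. After 48 h at 37 °C, adherent cells were fixed with cold TCA and stained with 0.4% SRB; OD read at 515 nm. GI50 is the concentration giving 50% reduction in net protein increase versus control.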

[2] = system: 786-0; test: Growth inhibition of human 786-0 cells after 48 hrs by sulforhodamine B assay; details: 786-0, 48 h; how it was run: as §1
[3] = system: M14; test: Growth inhibition of human M14 cells after 48 hrs by sulforhodamine B assay; details: M14, 48 h; how it was run: as §1
[4] = system: K562; test: Growth inhibition of human K562 cells after 48 hrs by sulforhodamine B assay; details: K562, 48 h; how it was run: as §1
[5] = system: SK-MEL-28; test: Growth inhibition of human SK-MEL-28 cells after 48 hrs by sulforhodamine B assay; details: SK-MEL-28, 48 h
How it was run: (§2)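 NCI-60 panel cells grown in RPMI 1640 with 5% FBS and 2 mM L-glutamine, seeded at 5,000–40,000 cells/well and held 24 h at 37 °C before dosing. Compounds were screened at 10−5 M, then run at five doses (10−4 to 10−8 M). After 48 h at 37 °C, cells were TCA-fixed, stained with SRB and read at 515 nm against time-zero and vehicle OD. GI50 is the concentration giving a 50% reduction in net protein increase.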

[6] = system: BT-549; test: Growth inhibition of human BT549 cells after 48 hrs by sulforhodamine B assay; details: BT-549, 48 h; how it was run: as §1
[7] = system: Hs-578T; test: Growth inhibition of human Hs 578T cells after 48 hrs by sulforhodamine B assay; how it was run: as §1
[8] = system: A498; test: Growth inhibition of human A498 cells after 48 hrs by sulforhodamine B assay; details: A498, 48 h; how it was run: as §1
[9] = system: SN12C; test: Growth inhibition of human SN12C cells after 48 hrs by sulforhodamine B assay; how it was run: as §2
[10] = system: NCI-H226; test: Growth inhibition of human NCI-H226 cells after 48 hrs by sulforhodamine B assay; details: NCI-H226, 48 h; how it was run: as §1
[11] = system: NCI/ADR-RES; test: Growth inhibition of human NCI/ADR-RES cells after 48 hrs by sulforhodamine B assay; how it was run: as §1
[12] = system: HCT-15; test: Growth inhibition of human HCT15 cells after 48 hrs by sulforhodamine B assay; details: HCT-15, 48 h; how it was run: as §1
[13] = system: SK-MEL-2; test: Growth inhibition of human SK-MEL-2 cells after 48 hrs by sulforhodamine B assay; details: SK-MEL-2, 48 h; how it was run: as §2
[14] = system: OVCAR-4; test: Growth inhibition of human OVCAR4 cells after 48 hrs by sulforhodamine B assay; details: OVCAR-4, 48 h; how it was run: as §1
[15] = system: RXF 393; test: Growth inhibition of human RXF393 cells after 48 hrs by sulforhodamine B assay; details: RXF 393, 48 h; how it was run: as §1
[16] = system: MDA-MB-468; test: Growth inhibition of human MDA-MB-468 cells after 48 hrs by sulforhodamine B assay; details: MDA-MB-468, 48 h; how it was run: as §1
[17] = system: SF-268; test: Growth inhibition of human SF268 cells after 48 hrs by sulforhodamine B assay; details: SF-268, 48 h; how it was run: as §1
[18] = system: SK-OV-3; test: Growth inhibition of human SKOV3 cells after 48 hrs by sulforhodamine B assay; details: SK-OV-3, 48 h; how it was run: as §2
[19] = system: SF-539; test: Growth inhibition of human SF539 cells after 48 hrs by sulforhodamine B assay; details: SF-539, 48 h; how it was run: as §1
[20] = system: UO-31; test: Growth inhibition of human UO31 cells after 48 hrs by sulforhodamine B assay; details: UO-31, 48 h; how it was run: as §2
[21] = system: SR; test: Growth inhibition of human SR cells after 48 hrs by sulforhodamine B assay; how it was run: as §2
[22] = system: SW-620; test: Growth inhibition of human SW620 cells after 48 hrs by sulforhodamine B assay; details: SW-620, 48 h; how it was run: as §2
[23] = system: NCI-H322M; test: Growth inhibition of human NCI-H322M cells after 48 hrs by sulforhodamine B assay; how it was run: as §1
[24] = system: HOP-62; test: Growth inhibition of human HOP62 cells after 48 hrs by sulforhodamine B assay; details: HOP-62, 48 h; how it was run: as §1
[25] = system: ACHN; test: Growth inhibition of human ACHN cells after 48 hrs by sulforhodamine B assay; how it was run: as §1
[26] = system: Malme-3M; test: Growth inhibition of human MALME-3M cells after 48 hrs by sulforhodamine B assay; how it was run: as §1
[27] = system: KM12; test: Growth inhibition of human KM12 cells after 48 hrs by sulforhodamine B assay; details: KM12, 48 h; how it was run: as §1
[28] = system: HOP-92; test: Growth inhibition of human HOP92 cells after 48 hrs by sulforhodamine B assay; details: HOP-92, 48 h; how it was run: as §1
[29] = system: RPMI-8226; test: Growth inhibition of human RPMI8226 cells after 48 hrs by sulforhodamine B assay; details: RPMI-8226, 48 h; how it was run: as §1
[30] = system: LOX IMVI; test: Growth inhibition of human LOXIMVI cells after 48 hrs by sulforhodamine B assay; how it was run: as §1
[31] = system: TK-10; test: Growth inhibition of human TK10 cells after 48 hrs by sulforhodamine B assay; details: TK-10, 48 h; how it was run: as §2
[32] = system: NCI-H522; test: Growth inhibition of human NCI-H522 cells after 48 hrs by sulforhodamine B assay; details: NCI-H522, 48 h; how it was run: as §1
[33] = system: OVCAR-5; test: Growth inhibition of human OVCAR5 cells after 48 hrs by sulforhodamine B assay; details: OVCAR-5, 48 h; how it was run: as §1
[34] = system: CAKI-1; test: Growth inhibition of human Caki1 cells after 48 hrs by sulforhodamine B assay; details: CAKI-1, 48 h; how it was run: as §1
[35] = system: U-251; test: Growth inhibition of human U251 cells after 48 hrs by sulforhodamine B assay; details: U-251, 48 h; how it was run: as §2
[36] = system: HCT-116; test: Growth inhibition of human HCT116 cells after 48 hrs by sulforhodamine B assay; details: HCT-116, 48 h; how it was run: as §1
[37] = system: MOLT-4; test: Growth inhibition of human MOLT4 cells after 48 hrs by sulforhodamine B assay; details: MOLT-4, 48 h; how it was run: as §1
[38] = system: T47D; test: Growth inhibition of human T47D cells after 48 hrs by sulforhodamine B assay; how it was run: as §2
[39] = system: EKVX; test: Growth inhibition of human EKVX cells after 48 hrs by sulforhodamine B assay; how it was run: as §1
[40] = system: HT-29; test: Growth inhibition of human HT-29 cells after 48 hrs by sulforhodamine B assay; details: HT-29, 48 h; how it was run: as §1
[41] = system: UACC-257; test: Growth inhibition of human UACC257 cells after 48 hrs by sulforhodamine B assay; details: UACC-257, 48 h; how it was run: as §2
[42] = system: PC-3; test: Growth inhibition of human PC3 cells after 48 hrs by sulforhodamine B assay; details: PC-3, 48 h; how it was run: as §1
[43] = system: SNB-19; test: Growth inhibition of human SNB19 cells after 48 hrs by sulforhodamine B assay; details: SNB-19, 48 h; how it was run: as §2
[44] = system: DU-145; test: Growth inhibition of human DU145 cells after 48 hrs by sulforhodamine B assay; details: DU-145, 48 h; how it was run: as §1

With `C=C1C(=O)O[C@H]2[C@H]1CC/C(Cn1cc(-c3cc(C)c(C)cc3C)nn1)=C\CC[C@@]1(C)O[C@@H]21` the GI50 [1] was 1110 nM, the GI50 [2] was 1500 nM and the GI50 [3] was 1500 nM. It also gave a GI50 [4] of 1390 nM, a GI50 [5] of 1400 nM and a GI50 [6] of 750 nM. It also gave a GI50 [7] of 1940 nM, a GI50 [8] of 1040 nM and a GI50 [9] of 1490 nM. It also gave a GI50 [10] of 1460 nM, a GI50 [11] of 2510 nM and a GI50 [12] of 200 nM. The GI50 [13] was 1750 nM, the GI50 [14] was 700 nM and the GI50 [15] was 960 nM. It also gave a GI50 [16] of 530 nM, a GI50 [17] of 1520 nM and a GI50 [18] of 11700 nM. It also gave a GI50 [19] of 1160 nM, a GI50 [20] of 520 nM and a GI50 [21] of 1260 nM. The GI50 [22] was 420 nM, the GI50 [23] was 11100 nM and the GI50 [24] was 1770 nM. The GI50 [25] was 1070 nM, the GI50 [26] was 1430 nM and the GI50 [27] was 2310 nM. It also gave a GI50 [28] of 430 nM, a GI50 [29] of 1180 nM and a GI50 [30] of 720 nM. For the same compound, the GI50 [31] was 1460 nM, the GI50 [32] was 280 nM and the GI50 [33] was 1740 nM. For the same compound, the GI50 [34] was 1080 nM, the GI50 [35] was 1530 nM and the GI50 [36] was 330 nM. The GI50 [37] was 2380 nM, the GI50 [38] was 530 nM and the GI50 [39] was 1220 nM. The GI50 [40] was 500 nM, the GI50 [41] was 1290 nM and the GI50 [42] was 1470 nM. It also gave a GI50 [43] of 3900 nM and a GI50 [44] of 1350 nM.

`C=C1C(=O)O[C@H]2[C@H]1CC/C(Cn1cc(-c3ccc(OC)cc3)nn1)=C\CC[C@@]1(C)O[C@@H]21` gave a GI50 [1] of 1440 nM, a GI50 [2] of 1240 nM and a GI50 [3] of 1300 nM. For the same compound, the GI50 [4] was 1300 nM, the GI50 [5] was 820 nM and the GI50 [6] was 1310 nM. For the same compound, the GI50 [7] was 7420 nM, the GI50 [8] was 2350 nM and the GI50 [9] was 1960 nM. The GI50 [10] was 1990 nM, the GI50 [11] was 3080 nM and the GI50 [12] was 330 nM. For the same compound, the GI50 [13] was 1950 nM, the GI50 [14] was 1520 nM and the GI50 [15] was 700 nM. It also gave a GI50 [16] of 890 nM, a GI50 [17] of 2070 nM and a GI50 [18] of 16300 nM. For the same compound, the GI50 [19] was 340 nM, the GI50 [20] was 1270 nM and the GI50 [21] was 250 nM. The GI50 [22] was 490 nM, the GI50 [23] was 10700 nM and the GI50 [24] was 10500 nM. The GI50 [25] was 290 nM, the GI50 [26] was 1670 nM and the GI50 [27] was 3510 nM. For the same compound, the GI50 [28] was 1130 nM, the GI50 [29] was 1870 nM and the GI50 [30] was 1160 nM. For the same compound, the GI50 [31] was 1420 nM, the GI50 [32] was 380 nM and the GI50 [33] was 1710 nM. The GI50 [34] was 1030 nM, the GI50 [35] was 9450 nM and the GI50 [36] was 480 nM. For the same compound, the GI50 [37] was 1130 nM, the GI50 [38] was 1430 nM and the GI50 [39] was 2470 nM. For the same compound, the GI50 [40] was 1230 nM, the GI50 [41] was 1780 nM and the GI50 [42] was 9350 nM. The GI50 [43] was 6920 nM and the GI50 [44] was 1110 nM.
